Source: ChEMBL document CHEMBL4689842, “EUbOPEN Chemogenomics Library wave 1” (2021)

Legend:
U2OS = test: Multiplex assay against U2OS; format: toxicity, cell-based; settings: human
Summary of the method: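 Hoechst33342, BioTracker Green Microtubule Cytoskeleton Dye, MitoTracker Red and Annexin V Alexa Fluor 680 were added to live cells at seeding, and imaging on a CQ1 microscope at 37°C and 5% CO2 followed compound addition. Gating by CellPathfinder machine learning separated cells into Hoechst high-intensity objects or normal cells, then normal cells into healthy, pyknosed or fragmented nuclei, then pyknosed cells into mitotic or apoptotic. Per cents of healthy-nucleus cells are reported for the tubulin, mitochondrial-mass and membrane-permeability phenotypes.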

HEK-293T = test: Incucyte cell viability with HEK293T; format: toxicity, cell-based; settings: human, 10 µM, compound concentration 10 uM; also: filed as whole numbers so only -1 and 0 and 1 occur
[1] = 12 h, 1 µM, compound concentration 1 uM, replicate 1
[2] = 12 h, 1 µM, compound concentration 1 uM, replicate 2
[3] = 12 h, 10 µM, compound concentration 10 uM, replicate 1
[4] = 12 h, 10 µM, compound concentration 10 uM, replicate 2
[5] = 24 h, 1 µM, compound concentration 1 uM, replicate 1
[6] = 24 h, 1 µM, compound concentration 1 uM, replicate 2
[7] = 24 h, 10 µM, compound concentration 10 uM, replicate 1
[8] = 24 h, 10 µM, compound concentration 10 uM, replicate 2
[9] = 48 h, 1 µM, compound concentration 1 uM, replicate 1
[10] = 48 h, 1 µM, compound concentration 1 uM, replicate 2
[11] = 48 h, 10 µM, compound concentration 10 uM, replicate 1
[12] = 48 h, 10 µM, compound concentration 10 uM, replicate 2

## Nc1ccc(C(=O)Nc2cccc(-c3nc(N4CCOCC4)c4oc5ncccc5c4n3)c2)cn1
U2OS; [1]
  Population Apoptotic (%): 42%
  Population Fragmented Nuclei (%): 20%
  Population Healthy Nuclei (%): 64%
  Population Hoechst High Intensity Objects (%): 10%
  Population Mitochondria Different-Phenotype (%): 36%
  Population Mitotic Cells (%): 57%
  Population Normal (%): 89%
  Population Pyknosed Nuclei (%): 15%
  Population Tubulin-Different-Phenotype (%): 54%
  Total Cell Count: 215
U2OS; [2]
  Population Apoptotic (%): 9%
  Population Healthy Nuclei (%): 61%
  Population Mitochondria Different-Phenotype (%): 21%
  Population Mitotic Cells (%): 90%
  Population Pyknosed Nuclei (%): 17%
  Population Tubulin-Different-Phenotype (%): 28%
  Total Cell Count: 55
U2OS; [3]
  Population Apoptotic (%): 56%
  Population Fragmented Nuclei (%): 57%
  Population Healthy Nuclei (%): 24%
  Population Hoechst High Intensity Objects (%): 21%
  Population Mitochondria Different-Phenotype (%): 83%
  Population Mitotic Cells (%): 43%
  Population Normal (%): 78%
  Population Pyknosed Nuclei (%): 18%
  Population Tubulin-Different-Phenotype (%): 93%
  Total Cell Count: 191
U2OS; [4]
  Population Apoptotic (%): 51%
  Population Fragmented Nuclei (%): 62%
  Population Healthy Nuclei (%): 15%
  Population Hoechst High Intensity Objects (%): 19%
  Population Mitochondria Different-Phenotype (%): 76%
  Population Mitotic Cells (%): 48%
  Population Normal (%): 80%
  Population Pyknosed Nuclei (%): 22%
  Population Tubulin-Different-Phenotype (%): 90%
  Total Cell Count: 69
U2OS; [5]
  Population Apoptotic (%): 46%
  Population Fragmented Nuclei (%): 16%
  Population Healthy Nuclei (%): 65%
  Population Hoechst High Intensity Objects (%): 7%
  Population Mitochondria Different-Phenotype (%): 31%
  Population Mitotic Cells (%): 53%
  Population Normal (%): 92%
  Population Pyknosed Nuclei (%): 17%
  Population Tubulin-Different-Phenotype (%): 51%
  Total Cell Count: 221
U2OS; [6]
  Population Apoptotic (%): 21%
  Population Fragmented Nuclei (%): 28%
  Population Healthy Nuclei (%): 52%
  Population Hoechst High Intensity Objects (%): 5%
  Population Mitochondria Different-Phenotype (%): 42%
  Population Mitotic Cells (%): 78%
  Population Normal (%): 95%
  Population Pyknosed Nuclei (%): 18%
  Population Tubulin-Different-Phenotype (%): 27%
  Total Cell Count: 57
U2OS; [7]
  Population Apoptotic (%): 80%
  Population Fragmented Nuclei (%): 59%
  Population Healthy Nuclei (%): 14%
  Population Hoechst High Intensity Objects (%): 23%
  Population Mitochondria Different-Phenotype (%): 88%
  Population Mitotic Cells (%): 19%
  Population Normal (%): 76%
  Population Pyknosed Nuclei (%): 26%
  Population Tubulin-Different-Phenotype (%): 81%
  Total Cell Count: 201
U2OS; [8]
  Population Apoptotic (%): 84%
  Population Fragmented Nuclei (%): 60%
  Population Healthy Nuclei (%): 5%
  Population Hoechst High Intensity Objects (%): 19%
  Population Mitochondria Different-Phenotype (%): 100%
  Population Mitotic Cells (%): 15%
  Population Normal (%): 80%
  Population Pyknosed Nuclei (%): 34%
  Population Tubulin-Different-Phenotype (%): 100%
  Total Cell Count: 80
U2OS; [9]
  Population Apoptotic (%): 57%
  Population Fragmented Nuclei (%): 18%
  Population Healthy Nuclei (%): 60%
  Population Hoechst High Intensity Objects (%): 9%
  Population Mitochondria Different-Phenotype (%): 28%
  Population Mitotic Cells (%): 42%
  Population Normal (%): 90%
  Population Pyknosed Nuclei (%): 21%
  Population Tubulin-Different-Phenotype (%): 45%
  Total Cell Count: 240
U2OS; [10]
  Population Apoptotic (%): 25%
  Population Fragmented Nuclei (%): 28%
  Population Healthy Nuclei (%): 53%
  Population Hoechst High Intensity Objects (%): 7%
  Population Mitochondria Different-Phenotype (%): 22%
  Population Mitotic Cells (%): 75%
  Population Normal (%): 92%
  Population Pyknosed Nuclei (%): 17%
  Population Tubulin-Different-Phenotype (%): 24%
  Total Cell Count: 56
U2OS; [11]
  Population Fragmented Nuclei (%): 62%
  Population Healthy Nuclei (%): 5%
  Population Hoechst High Intensity Objects (%): 23%
  Population Mitochondria Different-Phenotype (%): 76%
  Population Normal (%): 76%
  Population Pyknosed Nuclei (%): 31%
  Population Tubulin-Different-Phenotype (%): 66%
  Total Cell Count: 244
U2OS; [12]
  Population Apoptotic (%): 91%
  Population Fragmented Nuclei (%): 65%
  Population Healthy Nuclei (%): 8%
  Population Hoechst High Intensity Objects (%): 16%
  Population Mitochondria Different-Phenotype (%): 100%
  Population Mitotic Cells (%): 8%
  Population Normal (%): 83%
  Population Pyknosed Nuclei (%): 26%
  Population Tubulin-Different-Phenotype (%): 100%
  Total Cell Count: 98
HEK-293T; 0 h, replicate number 2, timepoint 0 hours
  Growth Rate: 0
HEK-293T; 6 h, replicate number 1, timepoint 6 hours
  Growth Rate: 0
HEK-293T; 12 h, replicate number 1, timepoint 12 hours
  Growth Rate: 0
HEK-293T; 18 h, replicate number 1, timepoint 18 hours
  Growth Rate: 0
HEK-293T; 24 h, replicate number 1, timepoint 24 hours
  Growth Rate: 0
